Values after ≈ are worked out from the molar mass of the structure shown.
Tested on: Klebsiella aerogenes
Experiment: In vitro minimum inhibitory concentration for Enterobacter aerogenes (ATCC-29751) by agar dilution method
Type: functional
Conditions: Klebsiella aerogenes; read-out: MIC
How it was run: (§1)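 Two-fold serial dilutions of each compound dispersed in Mueller-Hinton agar; plates spot-inoculated with 2 μL of standard test strain at 10^7 CFU/mL, incubated 37 °C for 20 h; MIC read as lowest concentration inhibiting growth.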

| Structure (SMILES) | MIC [µg/mL] |
| --- | --- |
| CC(C)(O/N=C(\C(=O)NC1C(=O)N2C(C(=O)[O-])=C(CSc3nc(N)c4c([n+]3N)CCCC4)CSC12)c1cnc(N)s1)C(=O)O (stereo not drawn) | 0.5 (≈ 0.753 µM) |
| Cc1c(N)nc(SCC2=C(C(=O)[O-])N3C(=O)C(NC(=O)/C(=N\OC(C)(C)C(=O)O)c4cnc(N)s4)C3SC2)[n+]2ncn(C)c12 (stereo not drawn) | 1 (≈ 1.51 µM) |
| C/C=C/[n+]1c(N)cc(N)nc1SCC1=C(C(=O)[O-])N2C(=O)C(NC(=O)/C(=N\OC(C)(C)C(=O)O)c3cnc(N)s3)C2SC1 (stereo not drawn) | 2 (≈ 3.08 µM) |
| CC(C)(O/N=C(\C(=O)NC1C(=O)N2C(C(=O)O)=C(CSc3nccc(N)n3)CSC12)c1cnc(N)s1)C(=O)O (stereo not drawn) | 8 (≈ 13.5 µM) |

Tested on: Staphylococcus aureus
Experiment: In vitro minimum inhibitory concentration for Staphylococcus aureus (ATCC 6538p) by agar dilution method
Type: functional
Conditions: Staphylococcus aureus, ATCC 6538p; read-out: MIC
How it was run: as §1

| Structure (SMILES) | MIC [µg/mL] |
| --- | --- |
| CC(C)(O/N=C(\C(=O)NC1C(=O)N2C(C(=O)[O-])=C(CSc3nc(N)c4c([n+]3N)CCCC4)CSC12)c1cnc(N)s1)C(=O)O (stereo not drawn) | 4 (≈ 6.03 µM) |
| Cc1c(N)nc(SCC2=C(C(=O)[O-])N3C(=O)C(NC(=O)/C(=N\OC(C)(C)C(=O)O)c4cnc(N)s4)C3SC2)[n+]2ncn(C)c12 (stereo not drawn) | 8 (≈ 12.1 µM) |
| C/C=C/[n+]1c(N)cc(N)nc1SCC1=C(C(=O)[O-])N2C(=O)C(NC(=O)/C(=N\OC(C)(C)C(=O)O)c3cnc(N)s3)C2SC1 (stereo not drawn) | 4 (≈ 6.16 µM) |
| CC(C)(O/N=C(\C(=O)NC1C(=O)N2C(C(=O)O)=C(CSc3nccc(N)n3)CSC12)c1cnc(N)s1)C(=O)O (stereo not drawn) | 32 (≈ 53.8 µM) |

Tested on: Salmonella typhimurium
Experiment: In vitro minimum inhibitory concentration for Salmonella Typhimurium (ATCC-14028) by agar dilution method
Type: functional, Salmonella enterica subsp. enterica serovar Typhimurium
Conditions: Salmonella enterica; read-out: MIC
How it was run: as §1

| Structure (SMILES) | MIC [µg/mL] |
| --- | --- |
| CC(C)(O/N=C(\C(=O)NC1C(=O)N2C(C(=O)[O-])=C(CSc3nc(N)c4c([n+]3N)CCCC4)CSC12)c1cnc(N)s1)C(=O)O (stereo not drawn) | 0.13 (≈ 0.196 µM) |
| Cc1c(N)nc(SCC2=C(C(=O)[O-])N3C(=O)C(NC(=O)/C(=N\OC(C)(C)C(=O)O)c4cnc(N)s4)C3SC2)[n+]2ncn(C)c12 (stereo not drawn) | 0.25 (≈ 0.377 µM) |
| C/C=C/[n+]1c(N)cc(N)nc1SCC1=C(C(=O)[O-])N2C(=O)C(NC(=O)/C(=N\OC(C)(C)C(=O)O)c3cnc(N)s3)C2SC1 (stereo not drawn) | 0.25 (≈ 0.385 µM) |
| CC(C)(O/N=C(\C(=O)NC1C(=O)N2C(C(=O)O)=C(CSc3nccc(N)n3)CSC12)c1cnc(N)s1)C(=O)O (stereo not drawn) | 1 (≈ 1.68 µM) |

Tested on: Klebsiella pneumoniae
Experiment: In vitro minimum inhibitory concentration for Klebsiella pneumoniae (ATCC-10031) by agar dilution method
Type: functional
Conditions: Klebsiella pneumoniae; read-out: MIC

| Structure (SMILES) | MIC [µg/mL] |
| --- | --- |
| CC(C)(O/N=C(\C(=O)NC1C(=O)N2C(C(=O)[O-])=C(CSc3nc(N)c4c([n+]3N)CCCC4)CSC12)c1cnc(N)s1)C(=O)O (stereo not drawn) | 0.06 (≈ 0.0904 µM) |
| Cc1c(N)nc(SCC2=C(C(=O)[O-])N3C(=O)C(NC(=O)/C(=N\OC(C)(C)C(=O)O)c4cnc(N)s4)C3SC2)[n+]2ncn(C)c12 (stereo not drawn) | 0.06 (≈ 0.0905 µM) |
| C/C=C/[n+]1c(N)cc(N)nc1SCC1=C(C(=O)[O-])N2C(=O)C(NC(=O)/C(=N\OC(C)(C)C(=O)O)c3cnc(N)s3)C2SC1 (stereo not drawn) | 0.06 (≈ 0.0923 µM) |
| CC(C)(O/N=C(\C(=O)NC1C(=O)N2C(C(=O)O)=C(CSc3nccc(N)n3)CSC12)c1cnc(N)s1)C(=O)O (stereo not drawn) | 0.5 (≈ 0.841 µM) |

Tested on: Pseudomonas aeruginosa
Experiment: In vitro minimum inhibitory concentration for Pseudomonas aeruginosa (ATCC 10145) by agar dilution method
Type: functional
Conditions: not given
How it was run: as §1

| Structure (SMILES) | MIC [µg/mL] |
| --- | --- |
| CC(C)(O/N=C(\C(=O)NC1C(=O)N2C(C(=O)[O-])=C(CSc3nc(N)c4c([n+]3N)CCCC4)CSC12)c1cnc(N)s1)C(=O)O (stereo not drawn) | 4 (≈ 6.03 µM) |
| Cc1c(N)nc(SCC2=C(C(=O)[O-])N3C(=O)C(NC(=O)/C(=N\OC(C)(C)C(=O)O)c4cnc(N)s4)C3SC2)[n+]2ncn(C)c12 (stereo not drawn) | 4 (≈ 6.04 µM) |
| C/C=C/[n+]1c(N)cc(N)nc1SCC1=C(C(=O)[O-])N2C(=O)C(NC(=O)/C(=N\OC(C)(C)C(=O)O)c3cnc(N)s3)C2SC1 (stereo not drawn) | 2 (≈ 3.08 µM) |
| CC(C)(O/N=C(\C(=O)NC1C(=O)N2C(C(=O)O)=C(CSc3nccc(N)n3)CSC12)c1cnc(N)s1)C(=O)O (stereo not drawn) | 16 (≈ 26.9 µM) |

Tested on: Serratia marcescens
Experiment: In vitro minimum inhibitory concentration for Serratia marcescens (ATCC-27117) by agar dilution method
Type: functional
Conditions: Serratia marcescens; read-out: MIC
How it was run: as §1

| Structure (SMILES) | MIC [µg/mL] |
| --- | --- |
| CC(C)(O/N=C(\C(=O)NC1C(=O)N2C(C(=O)[O-])=C(CSc3nc(N)c4c([n+]3N)CCCC4)CSC12)c1cnc(N)s1)C(=O)O (stereo not drawn) | 0.25 (≈ 0.377 µM) |
| Cc1c(N)nc(SCC2=C(C(=O)[O-])N3C(=O)C(NC(=O)/C(=N\OC(C)(C)C(=O)O)c4cnc(N)s4)C3SC2)[n+]2ncn(C)c12 (stereo not drawn) | 0.25 (≈ 0.377 µM) |
| C/C=C/[n+]1c(N)cc(N)nc1SCC1=C(C(=O)[O-])N2C(=O)C(NC(=O)/C(=N\OC(C)(C)C(=O)O)c3cnc(N)s3)C2SC1 (stereo not drawn) | 0.13 (≈ 0.2 µM) |
| CC(C)(O/N=C(\C(=O)NC1C(=O)N2C(C(=O)O)=C(CSc3nccc(N)n3)CSC12)c1cnc(N)s1)C(=O)O (stereo not drawn) | 1 (≈ 1.68 µM) |

Tested on: Proteus vulgaris
Experiment: In vitro minimum inhibitory concentration for Proteus vulgaris (ATCC-6059) by agar dilution method
Type: functional
Conditions: Proteus vulgaris; read-out: MIC
How it was run: as §1

| Structure (SMILES) | MIC [µg/mL] |
| --- | --- |
| CC(C)(O/N=C(\C(=O)NC1C(=O)N2C(C(=O)[O-])=C(CSc3nc(N)c4c([n+]3N)CCCC4)CSC12)c1cnc(N)s1)C(=O)O (stereo not drawn) | 0.06 (≈ 0.0904 µM) |
| Cc1c(N)nc(SCC2=C(C(=O)[O-])N3C(=O)C(NC(=O)/C(=N\OC(C)(C)C(=O)O)c4cnc(N)s4)C3SC2)[n+]2ncn(C)c12 (stereo not drawn) | 0.06 (≈ 0.0905 µM) |
| C/C=C/[n+]1c(N)cc(N)nc1SCC1=C(C(=O)[O-])N2C(=O)C(NC(=O)/C(=N\OC(C)(C)C(=O)O)c3cnc(N)s3)C2SC1 (stereo not drawn) | 0.06 (≈ 0.0923 µM) |
| CC(C)(O/N=C(\C(=O)NC1C(=O)N2C(C(=O)O)=C(CSc3nccc(N)n3)CSC12)c1cnc(N)s1)C(=O)O (stereo not drawn) | 0.063 (≈ 0.106 µM) |

Tested on: Escherichia coli
Experiment: In vitro minimum inhibitory concentration for Escherichia coli (ATCC-10536) by agar dilution method
Type: functional
Conditions: Escherichia coli; read-out: MIC
How it was run: as §1

| Structure (SMILES) | MIC [µg/mL] |
| --- | --- |
| CC(C)(O/N=C(\C(=O)NC1C(=O)N2C(C(=O)[O-])=C(CSc3nc(N)c4c([n+]3N)CCCC4)CSC12)c1cnc(N)s1)C(=O)O (stereo not drawn) | 0.06 (≈ 0.0904 µM) |
| Cc1c(N)nc(SCC2=C(C(=O)[O-])N3C(=O)C(NC(=O)/C(=N\OC(C)(C)C(=O)O)c4cnc(N)s4)C3SC2)[n+]2ncn(C)c12 (stereo not drawn) | 0.13 (≈ 0.196 µM) |
| C/C=C/[n+]1c(N)cc(N)nc1SCC1=C(C(=O)[O-])N2C(=O)C(NC(=O)/C(=N\OC(C)(C)C(=O)O)c3cnc(N)s3)C2SC1 (stereo not drawn) | 0.13 (≈ 0.2 µM) |
| CC(C)(O/N=C(\C(=O)NC1C(=O)N2C(C(=O)O)=C(CSc3nccc(N)n3)CSC12)c1cnc(N)s1)C(=O)O (stereo not drawn) | 1 (≈ 1.68 µM) |

Tested on: Pseudomonas aeruginosa
Experiment: In vitro minimum inhibitory concentration for Pseudomonas aeruginosa (ATCC-27853) by agar dilution method
Type: functional
Conditions: Pseudomonas aeruginosa; read-out: MIC
How it was run: as §1

| Structure (SMILES) | MIC [µg/mL] |
| --- | --- |
| CC(C)(O/N=C(\C(=O)NC1C(=O)N2C(C(=O)[O-])=C(CSc3nc(N)c4c([n+]3N)CCCC4)CSC12)c1cnc(N)s1)C(=O)O (stereo not drawn) | 2 (≈ 3.01 µM) |
| Cc1c(N)nc(SCC2=C(C(=O)[O-])N3C(=O)C(NC(=O)/C(=N\OC(C)(C)C(=O)O)c4cnc(N)s4)C3SC2)[n+]2ncn(C)c12 (stereo not drawn) | 2 (≈ 3.02 µM) |
| C/C=C/[n+]1c(N)cc(N)nc1SCC1=C(C(=O)[O-])N2C(=O)C(NC(=O)/C(=N\OC(C)(C)C(=O)O)c3cnc(N)s3)C2SC1 (stereo not drawn) | 2 (≈ 3.08 µM) |
| CC(C)(O/N=C(\C(=O)NC1C(=O)N2C(C(=O)O)=C(CSc3nccc(N)n3)CSC12)c1cnc(N)s1)C(=O)O (stereo not drawn) | 8 (≈ 13.5 µM) |

Tested on: Staphylococcus epidermidis
Experiment: In vitro minimum inhibitory concentration for Staphylococcus epidermidis (ATCC-12228) by agar dilution method
Type: functional
Conditions: Staphylococcus epidermidis; read-out: MIC
How it was run: as §1

| Structure (SMILES) | MIC [µg/mL] |
| --- | --- |
| CC(C)(O/N=C(\C(=O)NC1C(=O)N2C(C(=O)[O-])=C(CSc3nc(N)c4c([n+]3N)CCCC4)CSC12)c1cnc(N)s1)C(=O)O (stereo not drawn) | 2 (≈ 3.01 µM) |
| Cc1c(N)nc(SCC2=C(C(=O)[O-])N3C(=O)C(NC(=O)/C(=N\OC(C)(C)C(=O)O)c4cnc(N)s4)C3SC2)[n+]2ncn(C)c12 (stereo not drawn) | 2 (≈ 3.02 µM) |
| C/C=C/[n+]1c(N)cc(N)nc1SCC1=C(C(=O)[O-])N2C(=O)C(NC(=O)/C(=N\OC(C)(C)C(=O)O)c3cnc(N)s3)C2SC1 (stereo not drawn) | 2 (≈ 3.08 µM) |
| CC(C)(O/N=C(\C(=O)NC1C(=O)N2C(C(=O)O)=C(CSc3nccc(N)n3)CSC12)c1cnc(N)s1)C(=O)O (stereo not drawn) | 16 (≈ 26.9 µM) |

Tested on: Enterobacter cloacae
Experiment: In vitro minimum inhibitory concentration for Enterobacter cloacae (ATCC-27508) by agar dilution method
Type: functional
Conditions: Enterobacter cloacae; read-out: MIC
How it was run: as §1

| Structure (SMILES) | MIC [µg/mL] |
| --- | --- |
| CC(C)(O/N=C(\C(=O)NC1C(=O)N2C(C(=O)[O-])=C(CSc3nc(N)c4c([n+]3N)CCCC4)CSC12)c1cnc(N)s1)C(=O)O (stereo not drawn) | 0.02 (≈ 0.0301 µM) |
| Cc1c(N)nc(SCC2=C(C(=O)[O-])N3C(=O)C(NC(=O)/C(=N\OC(C)(C)C(=O)O)c4cnc(N)s4)C3SC2)[n+]2ncn(C)c12 (stereo not drawn) | 0.02 (≈ 0.0302 µM) |
| C/C=C/[n+]1c(N)cc(N)nc1SCC1=C(C(=O)[O-])N2C(=O)C(NC(=O)/C(=N\OC(C)(C)C(=O)O)c3cnc(N)s3)C2SC1 (stereo not drawn) | 0.03 (≈ 0.0462 µM) |
| CC(C)(O/N=C(\C(=O)NC1C(=O)N2C(C(=O)O)=C(CSc3nccc(N)n3)CSC12)c1cnc(N)s1)C(=O)O (stereo not drawn) | 0.5 (≈ 0.841 µM) |

Tested on: Citrobacter freundii
Experiment: In vitro minimum inhibitory concentration for Citrobacter freundii (ATCC-8090) by agar dilution method
Type: functional
Conditions: Citrobacter freundii; read-out: MIC
How it was run: as §1

| Structure (SMILES) | MIC [µg/mL] |
| --- | --- |
| CC(C)(O/N=C(\C(=O)NC1C(=O)N2C(C(=O)[O-])=C(CSc3nc(N)c4c([n+]3N)CCCC4)CSC12)c1cnc(N)s1)C(=O)O (stereo not drawn) | 0.06 (≈ 0.0904 µM) |
| Cc1c(N)nc(SCC2=C(C(=O)[O-])N3C(=O)C(NC(=O)/C(=N\OC(C)(C)C(=O)O)c4cnc(N)s4)C3SC2)[n+]2ncn(C)c12 (stereo not drawn) | 0.06 (≈ 0.0905 µM) |
| C/C=C/[n+]1c(N)cc(N)nc1SCC1=C(C(=O)[O-])N2C(=O)C(NC(=O)/C(=N\OC(C)(C)C(=O)O)c3cnc(N)s3)C2SC1 (stereo not drawn) | 0.13 (≈ 0.2 µM) |
| CC(C)(O/N=C(\C(=O)NC1C(=O)N2C(C(=O)O)=C(CSc3nccc(N)n3)CSC12)c1cnc(N)s1)C(=O)O (stereo not drawn) | 1 (≈ 1.68 µM) |

Source: ChEMBL document CHEMBL1127395, “Synthesis and antimicrobial activity of novel 3-[(aminopyrimidiniumyl)thio]methyl cephalosporins” (1994)
